Hits are enriched below; roughly 2.9% of the tested compounds scored in any of these assays.
PRMT1 inh – inhibitors of human PRMT1; Q99873; recombinant PRMT1, activity-based probe fluorescence polarization; inhibition, % at 2.79 µM; 370,000 compounds, 1.3% hits;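 active = inhibition above about 21% made by adding two undisclosed values, limit read from the data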
A3G deaminase – blocks human APOBEC3G single-stranded DNA deamination; AID 493012; Q9HC16; 330,000 compounds, 0.28% hits; recombinant A3G, ssDNA deamination FAM/TAMRA fluorescence; inhibition, % at 20 µM;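 active = inhibition of at least 40% at 20 µM, with no more than 30% in the related APOBEC3A deaminase screen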
NS3 helicase inh – HCV NS3 helicase inhibition; NS3 helicase DNA unwinding, Cy5 molecular beacon fluorescence; inhibition, % at 10.9 µM; 290,000 compounds, 0.56% hits;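 active = inhibition above the mean of all tested compounds plus 3 SD, set per campaign, cut at about 35% in these data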
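Test system: hepatitis C virus NS3 helicase domain fragment enzyme. Also added: annealed dual-labelled DNA beacon duplex, ATP-started. Timing: 60 min unwinding reaction at 25 °C after ATP addition. Technique: Cy5 fluorescence. Measure: % inhibition of unwinding.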
ABHD5 PLIN5 PPI – ABHD5-PLIN5 protein interaction inhibition. Q00G26+Q8WTS1. Split G. princeps luciferase complementation, luminescence, 4 h. inhibition, % at 4 µM. 360,000 compounds, 0.78% hits;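 active = inhibition above the mean inhibition across every tested compound plus 3 SD, cut at about 22% in these data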
APOBEC3A inh – inhibitors of human APOBEC3A DNA deaminase; recombinant A3A, FAM/TAMRA ssDNA deamination fluorescence; AID 493011; P31941; inhibition, % at 20 µM; 330,000 compounds, 0.41% hits;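 active = at least 40% inhibition at 20 µM here, with at most 30% in a related deaminase screen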
Target sequence (P31941 whole entry, looked up): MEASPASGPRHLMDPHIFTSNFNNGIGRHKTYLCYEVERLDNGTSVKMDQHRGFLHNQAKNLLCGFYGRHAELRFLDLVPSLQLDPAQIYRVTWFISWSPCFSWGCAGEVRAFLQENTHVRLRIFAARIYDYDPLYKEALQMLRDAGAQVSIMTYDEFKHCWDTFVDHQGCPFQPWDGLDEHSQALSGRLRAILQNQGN
HCV core dimer – blocks dimerization of HCV core protein; 300,000 compounds, 0.33% hits; TR-FRET GST/Flag-core106 dimerization, 1536-well; inhibition, % at 5 µM; AID 1899;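 active = inhibition above the mean of all tested compounds plus 3 SD, set per screening campaign, cut at about 45% in these data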
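Assay system: GST-tagged and Flag-tagged HCV core protein residues 1-106 / Times: compound-protein-antibody incubation 4 h at 22.5 °C / Signal: time-resolved FRET, ex 340 nm, em 617 and 671 nm / Evaluation: % inhibition based on acceptor/donor emission ratio / Benchmarks: wells lacking GST-core106 and wells with excess unlabelled core106 / Repeats: singlicate, one well per compound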
APOBEC3A confirm – confirmation of human APOBEC3A DNA deaminase inhibitors; inhibition, % at 20 µM; 1,400 compounds, 63% hits; shares compounds with APOBEC3A inh; recombinant A3A, ssDNA deaminase UDG fluorescence assay;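 active = inhibition reaching a set limit, 80% of the first screen's cutoff, at 20 µM in any replicate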
UDG ctr A3A – counter-screen for APOBEC3A inhibitors: UDG; UDG counterscreen, FAM/TAMRA uracil oligo fluorescence; AID 504714; 1,000 tested, under 10 active; shares compounds with APOBEC3A inh; inhibition, % at 20 µM; call rule not given here
A number is an active result; n = inactive; x = no result shown.

SMILES | PRMT1 inh | A3G deaminase | NS3 helicase inh | ABHD5 PLIN5 PPI | APOBEC3A inh | HCV core dimer | APOBEC3A confirm | UDG ctr A3A
O=C1NC(=S)NC(=O)C1Nc1ccc(Cl)cc1 | n | x | x | n | x | x | x | x
COC(=O)c1ccccc1NC(=O)c1cc[n+](C)cc1 | n | n | x | n | 77 | n | 57 | n
C/C=C/c1ccccc1OCCCN1CCC(C(O)(c2ccccc2)c2ccccc2)CC1 | n | x | x | x | x | x | x | x
COC(=O)[C@]12C[C@H](CC(=O)N3CCCCC3)C(=O)N(Cc3ccccc3)C1=C[C@H](C(C)(C)C)O[C@@H]2C | n | x | x | x | x | x | x | x
CCc1ccc(NC(=O)Nc2c(C)n(C)n(-c3ccccc3)c2=O)cc1 | n | n | n | n | n | n | x | x
Clc1cccc(Cc2c(-c3cccc(Cl)c3)nc3c4ccccc4ccn23)c1 | n | x | x | n | x | x | x | x
Cc1cc(C(=O)COC(=O)c2ccc(NC(=O)CC#N)cc2)c(C)n1CCc1ccc(F)cc1 | n | n | x | n | n | x | x | x
Nc1nc2c(s1)CCCCCCCCCC2 | n | n | n | n | 50 | n | 38 | n
COc1ccc(-c2ncn(CCc3ccccc3OC)c2CC(C)C)cc1 | n | x | x | x | x | x | x | x
Cc1cc(C)n2nc(SCC(=O)N3CCCC(C)C3)nc2n1 (stereo not drawn) | n | n | x | n | n | x | x | x
Cc1cc(N2CCNC[C@H]2C)ccc1N1CCN(Cc2ccccc2)[C@H](C)C1 | n | x | x | x | x | x | x | x
O=C(Cn1c(=O)n(Cc2ccco2)c(=O)c2c3c(sc21)CCCCC3)Nc1ccccc1 | 24 | n | n | 66 | 49 | 56 | 55 | x
CCN(C(=O)COc1nc(C)cc(C)c1C#N)c1ccccc1 | n | n | n | n | 59 | n | n | x
Cn1cccc/c1=N\c1cccc[n+]1C | n | n | n | n | 49 | n | 65 | n
Fc1ccc(Nc2ncnc3sc4c(c23)CCC4)cc1 | n | n | n | n | 61 | n | n | n
O=C(O)CSc1nc2ccc(Br)cc2[nH]1 | n | x | x | n | x | x | x | x
O=C1OC(c2ccc(Cl)cc2)=C/C1=C/c1cccnc1 | n | n | n | n | 62 | n | 37 | n
COc1ccccc1OCC(=O)N1CCN(S(=O)(=O)c2ccc(Cl)cc2)CC1 | n | n | x | n | 53 | x | n | x
CC(=O)Nc1ccc(Nc2nnc(-c3ccc(C)c(S(N)(=O)=O)c3)c3ccccc23)cc1 | n | n | n | n | 61 | n | n | n
CCc1ccccc1NC(=O)c1cc2ncc(Br)cn2n1 | n | n | n | n | 41 | n | n | n
NC(=O)C[N+]1(CC#CC(O)(c2ccccc2)c2ccccc2)CCCC1 | n | n | n | n | 51 | n | 71 | n
COc1ccc(C(=O)NC(=S)SCC(=O)O)cc1 | n | n | n | n | n | n | x | x
O=[N+]([O-])c1ccc(C(O)C[n+]2ccccc2)cc1 (stereo not drawn) | x | n | n | n | 91 | n | 71 | n
CC(C)(C)c1ccc(-n2nc(C(N)=O)c(O)cc2=O)cc1 | n | n | n | n | n | n | x | x
CC(C)C[C@H](NC(=O)OC(C)(C)C)C(=O)N[C@@H](CO)[C@H](O)[C@@H]1C[C@@H]1C(=O)NC1CC1 | n | n | n | n | n | n | x | x
SMILES | PRMT1 inh | A3G deaminase | NS3 helicase inh | ABHD5 PLIN5 PPI | APOBEC3A inh | HCV core dimer | APOBEC3A confirm | UDG ctr A3A
CCOC(=O)[C@]12CCCCC/C=C\1N(Cc1ccc(OC)cc1)C(=O)[C@H]2CC(=O)NCc1cccs1 | n | x | x | x | x | x | x | x
COc1ccc(C(C(=O)NCCC(C)C)N(CCO)C(=O)c2snc(C(N)=O)c2N)cc1 (stereo not drawn) | n | n | n | n | 77 | n | n | x
C[N+](C)(C)CCN1C(=O)CSC1=O | n | n | n | n | 55 | n | 48 | n
CC1=C(C(=O)O)N2C(=O)C(NC(=O)c3nn(C)cc3Cl)C2SC1 (stereo not drawn) | n | n | n | n | n | n | x | x
Cn1cccc([N+](=O)[O-])c1=O | n | x | x | n | x | x | x | x
COc1ccc(COCC(O)CN2CCN(S(=O)(=O)c3ccc(C(C)C)cc3)CC2)cc1 (stereo not drawn) | n | n | x | n | n | x | x | x
COc1ccc2c(c1)sc(=N)n2C | n | n | n | n | 44 | n | n | x
